Experimental data taken from paper PMC8607274 (Translational Oncology, 2021).
Each block holds one compound with its values, some of them ahead of it.

How the values were obtained:
[1] = test system: various cancer cell lines; conditions: cited from earlier work
xenograft models = conditions: twice-daily, nude mice; cited from earlier work
tumor = conditions: cited from earlier work
[2] = Bioavailability study, plasma concentration by HPLC-UV; format: in vivo, Swiss albino mice
Summary of the method: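 Swiss albino mice, n = 2/group, single oral or i.p. dose: test compound 10 mg/kg b.wt, curcumin 20 mg/kg b.wt. Blood sampled at 5, 10, 15 min and 1, 3, 6, 12, 24 h. Plasma protein-precipitated with an equal volume of acetonitrile. HPLC-UV at 1 mL/min, room temperature, detection 312 nm (test compound) or 369 nm (curcumin). Calibration curve in mouse plasma, 1–100 µM. Mean per time point.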

PA1 cells [3] = experiment: Transwell migration assay; format: cell-based; conditions: 40 nM, 48 h treatment, 5 h migration
Summary of the method: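 PA1 cells pretreated with various test-compound concentrations for 48 h, then 1 × 10^5 seeded into 8 µm-pore inserts in serum-free medium, complete medium below, 5 h. Inserts washed in PBS and fixed in 70% ethanol; non-migrated inner cells removed with cotton. Cells stained with 0.2% crystal violet, imaged and quantified by image analysis.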

A2780 cells [4] = experiment: Cell cycle analysis; format: cell-based; conditions: 48 h
Summary of the method: (§1)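 Cells seeded at 1 × 10^5/well, then treated next day with 10, 50 or 75 nM for 48 h. PI (4 µg/ml) added for 5 min at RT. 10,000 events acquired by flow cytometry.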

PA1 cells [5] = experiment: Spectrometric ROS measurement; format: cell-based
Summary of the method: (§2)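 Plate-reader ROS: 20,000 cells/well plated; after 24 h washed in PBS. Incubated 1 h in PBS with 10 µM H2DCFDA plus various test-compound concentrations, with or without 20 mM NAC. Fluorescence read at ex 485/em 535. 200 µM H2O2 as positive control.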

A2780 cells [6] = experiment: Real time PCR of mitochondrial OXPHOS genes; format: cell-based; conditions: 48 h
Summary of the method: (§3)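 Total RNA extracted from cells treated with various test-compound concentrations. 2 µg RNA reverse-transcribed to cDNA. qPCR run in triplicate with primers for ND2, CYTB and ATPase 6.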

[7] = test system: human breast cancer cell lines (MDA-MB-231, MDA-MB-468, MCF7); experiment: MTT assay of human breast cancer cell lines; format: cell-based; conditions: 48 h, read-out: IC50 (cytotoxicity)
PA-1 cells = experiment: Cytotoxicity on ovarian cancer cells compared to curcumin; format: cell-based
A2780 cells [8] = experiment: Spectrometric ROS measurement; format: cell-based
Summary of the method: as §2

[9] = Toxicity in experimental animals; format: in vivo, Swiss albino mice
A2780 cells [10] = experiment: Intracellular ROS, H2DCFDA flow cytometry; format: cell-based; conditions: 75 nM
Summary of the method: (§4)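 Intracellular ROS: 1 × 10^5 cells per 35 mm dish exposed to test compound for 10, 20 and 30 min. Harvested, washed in PBS, stained with H2DCFDA for 30 min and analysed by flow cytometry. H2O2-treated cells as positive control. ROS taken as the histogram shift in median fluorescence intensity versus vehicle control.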

PA1 cells [11] = experiment: Cell cycle analysis; format: cell-based; conditions: 48 h
Summary of the method: as §1

PA1 cells [12] = experiment: JC-1 mitochondrial membrane potential assay; format: cell-based; conditions: 10, 50, 75 nM; 48 h
Summary of the method: (§5)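 After 48 h test-compound treatment, cells were harvested and resuspended in staining buffer containing JC-1, 20 min in the dark at 37 °C, 5% CO2. Then resuspended in fresh buffer; 10,000 events acquired by flow cytometry. Valinomycin as positive control.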

A2780 cells [13] = experiment: Immunoblotting of apoptosis-related proteins; format: cell-based
Summary of the method: (§6)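 Treated and control cells lysed in RIPA buffer with protease inhibitors; protein measured by Bradford. 40 µg resolved by SDS-PAGE and transferred to PVDF. Bands probed with antibodies, detected by enhanced chemiluminescence and quantified by densitometry.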

MCF7 = experiment: MTT assay of human breast cancer cell lines; format: cell-based; conditions: 48 hours
A2780 cells [14] = experiment: JC-1 mitochondrial membrane potential assay; format: cell-based; conditions: 10, 50, 75 nM; 48 h
Summary of the method: as §5

[15] = test system: Ehrlich ascites carcinoma (EAC) solid tumor; experiment: Antitumor activity in EAC solid tumor mice; format: in vivo, Swiss albino mice
Summary of the method: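 EAC cells maintained by intraperitoneal passage in mice every 7 days. Day-7 ascites cells were diluted in PBS, and 1 × 10^6 cells were injected subcutaneously into the thigh. On day 7, caliper-measured tumours were allocated to groups of equal mean size, 5 animals/group, repeated three times (n = 15). Groups: untreated control or test compound 10 mg/kg b.wt i.p. every alternate day. Tumour size and body weight were recorded every alternate day; V = (ab2)/2.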

PA1 cells [16] = experiment: Real time PCR of mitochondrial OXPHOS genes; format: cell-based; conditions: 48 h
Summary of the method: as §3

[17] = test system: Ehrlich ascites carcinoma (EAC) solid tumor; experiment: Chemopreventive effect in EAC solid tumor mice; format: in vivo, Swiss albino mice
Summary of the method: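 Subcutaneous EAC thigh tumour model (1 × 10^6 cells). The treated group got 15 alternate-day doses of test compound (10 mg/kg b.wt) before tumour injection, none at inoculation, then 15 further doses after tumour injection. Compared with untreated controls, n = 5/group. Tumour volume was measured from day 7 after tumour injection, with body weight and physiological parameters. Two independent experiments.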

PA1 cells [18] = experiment: Immunoblotting of apoptosis-related proteins and MMP1; format: cell-based
Summary of the method: as §6

EAC tumor tissue = experiment: Histology; format: in vivo, Swiss albino mice; conditions: ST03 post-treatment
Summary of the method: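 Tumour and organs (kidney, liver, spleen) collected at study end and fixed; paraffin sections (10 µm) H&E-stained. PCNA IHC on 5 µm tumour sections: 3% H2O2 in PBS, antigen retrieval by boiling in 10 mM sodium citrate pH 6. Blocked with 5% goat serum/1% BSA for 30 min. Mouse anti-PCNA 1:100 (1 h RT or overnight 4 °C), biotinylated anti-mouse IgG 1:200, streptavidin-HRP 1:1000, DAB-H2O2.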

A2780 = experiment: Cytotoxicity on ovarian cancer cells compared to curcumin; format: cell-based
PA1 cells [19] = experiment: Intracellular ROS, H2DCFDA flow cytometry; format: cell-based
Summary of the method: as §4

Solubility in 0.6 N HCl = format: physicochemical
A2780 cells [20] = experiment: Cell viability assay with ST03 and NAC; format: cell-based; conditions: 20 mM NAC, 20 nM ST03, 24 h
PA1 cells [21] = experiment: Cell viability assay with ST03 and NAC; format: cell-based; conditions: 20 mM NAC, 20 nM ST03, 24 h
[22] = Swiss albino, mouse, plasma, ip, 20 mg/kg
[23] = Swiss albino, mouse, plasma, po, 20 mg/kg
[24] = Swiss albino, mouse, plasma, ip, 10 mg/kg
[25] = Swiss albino, mouse, plasma, po, 10 mg/kg

Compound: O=C1/C(=C/c2ccccc2)CN(C(=O)C(=O)N2C/C(=C\c3ccccc3)C(=O)/C(=C/c3ccccc3)C2)C/C1=C\c1ccccc1 [1,2-bis[(3E,5E)−3,5-dibenzylidene-4-oxo-1-piperidyl]ethane-1,2-dione, reference compound]
cytotoxic potency compared with curcumin ([1]; multiple cancer cell lines in vitro): greater potency than the parent compound curcumin

Cmax [2, 22]: 2.7 µM
Tmax [2, 22]: 3 h
Cmax [2, 23]: 13.7 µM
Tmax [2, 23]: 0.25 h
Compound: COc1cc(/C=C/C(=O)CC(=O)/C=C/c2ccc(O)c(OC)c2)ccc1O [curcumin, reference compound]
effective dosage in xenograft models (xenograft models): 50 mg/kg b.wt
dosage with antitumor activity in vivo (tumor): 800 mg/kg of body weight
potency range [1]: ~10000 nM

Compound: O=C1/C(=C/c2ccccc2Cl)CN(C(=O)C(=O)N2C/C(=C\c3ccccc3Cl)C(=O)/C(=C/c3ccccc3Cl)C2)C/C1=C\c1ccccc1Cl [ST03, 1,2-bis[(3E,5E)-3,5-bis[(2-chlorophenyl)methylene]-4-oxo-1-piperidyl]ethane-1,2-dione]
reduction in migration (PA1 cells [3]): 60%
cells accumulated at the sub G0/G1 stage (A2780 cells [4]; 50 nM): ~60%
cell cycle arrest (A2780 cells [4]; 10, 50, 75 nM): no notable cell cycle arrest
time to peak ROS levels (PA1 cells [5]; 20 mM ST03 as printed, 20 nM): 1 h
transcription of mitochondrially encoded OXPHOS genes (ND2, CYB, Atpase6) (A2780 cells [6]): decrease in the transcription
IC50 [7]: 166 to 301 nM
cytotoxicity on PA-1 compared with A2780 (PA-1 cells): better cytotoxicity on PA-1 cells
cytotoxicity relative to curcumin (PA-1 cells): 100 fold
time to peak ROS levels (A2780 cells [8]; 20 mM ST03 as printed, 20 nM): 1 h
histopathology of kidney, liver and spleen (H&E) ([9]; ST03 post-treatment): no pathological changes
RBC count ([9]; end of study): No significant change
WBC count vs control group ([9]; end of study): increase in the number of WBCs
body weight ([9]; pre- and post-treatment animals, 10 mg/kg b.wt): no notable weight reduction
ALT level ([9]; serum, end of study): No significant change
AST level ([9]; serum, end of study): No significant change
urea level ([9]; serum, end of study): No significant change
time at which the histogram shifted (ROS production) (A2780 cells [10]): 30 min
cells accumulated at the sub G0/G1 stage (PA1 cells [11]; 50 nM): ~70%
cell cycle arrest (PA1 cells [11]; 10, 50, 75 nM): no notable cell cycle arrest
JC1 green population (mitochondrial damage) (PA1 cells [12]): increase in the green population
p53 expression (A2780 cells [13]): upregulation
Bax expression (A2780 cells [13]; 40 nM): increase
Bcl2 expression (A2780 cells [13]; 40 nM): significant decrease
Cytochrome C (A2780 cells [13]; increasing concentrations): increase
IC50 rank among breast cancer cell lines (MCF7): least IC50
JC1 green population (mitochondrial damage) (A2780 cells [14]): increase in the green population
spleen size vs untreated animals ([15]; 10 mg/kg b.wt i.p.): reduction in spleen size
tumor growth vs untreated control ([15]; 10 mg/kg b.wt i.p. every alternate day from day 7, 25 days): significant reduction in tumor growth
dosage sufficient to inhibit tumor growth without adverse systemic toxicity ([15]; 15 doses, tumor allograft): 10 mg/kg
transcription of mitochondrially encoded OXPHOS genes (ND2, CYB, Atpase6) (PA1 cells [16]): decrease in the transcription
pre and post-treatment compared with post-treatment alone ([17]; 10 mg/kg b.wt): better results than post-treatment alone
tumor growth vs controls ([17]; pre-treatment with 15 alternate doses of 10 mg/kg b.wt, then post-treatment): significant reduction in tumor growth
p53 expression (PA1 cells [18]): upregulation
Bax expression (PA1 cells [18]; 40 nM): increase
Bcl2 expression (PA1 cells [18]; 40 nM): significant decrease
MMP1 expression (PA1 cells [18]; 40 nM): significant decrease
Cytochrome C (PA1 cells [18]; increasing concentrations): increase
Cmax [2, 24]: 98.4 µM
Tmax [2, 24]: 8 h
Cmax [2, 25]: 55.2 µM
Tmax [2, 25]: 2 h
half-life [2, 25]: 3 h
presence in plasma until ([2]; intraperitoneal): > 12 h
presence in plasma until ([2]; oral): > 12 h
bioavailability compared to curcumin ([2]; oral, ST03 10 mg/kg, curcumin 20 mg/kg): ~14 fold
detectable in plasma ([2]; route not given): up to 12 h
potency relative to curcumin [1]: ~100 fold
selectivity of toxicity, cancer cells vs normal cells [1]: selectively induces toxicity in cancer cells compared to normal cells
proliferating cells (PCNA staining) in tumor (EAC tumor tissue): reduction in proliferating cells
tumor cells in H&E stained tumor vs control tissue (EAC tumor tissue): significant reduction of tumor cells
Bcl2 in tumor extract (EAC tumor tissue; western blot): up-regulation
cytotoxicity relative to curcumin (A2780): 100 fold
time at which ROS production was induced (PA1 cells [19]; 40 nM): 10 min
time at which ROS production was induced (PA1 cells [19]; 50 nM): ≤ 10 min
solubility (Solubility in 0.6 N HCl): completely soluble

Compound: CC(=O)N[C@@H](CS)C(=O)O [NAC, N-acetylcysteine, reference compound]
effect of NAC on ST03 induced ROS (PA1 cells [5]; 20 mM NAC with ST03): blocked ST03 induced increase in ROS
effect of NAC on ST03 induced ROS (A2780 cells [8]; 20 mM NAC with ST03): blocked ST03 induced increase in ROS
cell death with ST03 in presence of NAC (A2780 cells [20]): decrease in cell death
cell death with ST03 in presence of NAC (PA1 cells [21]): decrease in cell death
